# SIAE inh: human SIAE inhibitors, primary screen, biochemical, fluorescence polarization, FP-Rh probe, 1536-well HTS. Sialate O-acetylesterase (Homo sapiens), Q9HAT2. SIAE FP-Rh probe binding. inhibition, % at 9.66 µM. hit rate 0.69% among 370,000;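 active = inhibition above a cutoff: mean of compounds within the control limits plus 3 SD of those, cut at about 17% in these data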;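 note: 0% = plate median of compound wells and 100% = probe without SIAE protein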
# DAGLB inh: DAGLB lipase inhibitors, primary screen, biochemical, fluorescence, HTS. Diacylglycerol lipase-beta (Homo sapiens), Q8NCG7. HEK293T DAGLB membrane lysate, EnzChek fluorogenic substrate. inhibition, % at 5.17 µM. hit rate 0.059% among 340,000. AID 504411, 2011; in the data active = inhibition above about 34%;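 note: 0% = enzyme with vehicle and 100% = wells lacking enzyme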
# TCR CD3 inh: inhibitors of human TCR-CD3 interaction, primary screen, biochemical, fluorescence, TAMRA-labeled TCR probe; T-cell receptor (TCR); hit rate 0.37% among 360,000; AID 651800, 2012; inhibition, % at 9.4 µM; in the data active = inhibition above about 19%;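 note: recombinant mutant TCR 2C K166C tagged with TAMRA read by polarization; 0% = receptor in buffer alone and 100% = receptor with positive control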
# ABHD4 inh: ABHD4 inhibitors, primary screen, biochemical, fluorescence polarization, mouse; (Lyso)-N-acylphosphatidylethanolamine lipase (Mus musculus), Q8VD66; purified mABHD4, FP-Rh probe fluorescence polarization; inhibition, % at 8.92 µM; hit rate 0.54% among 370,000; AID 720543, 2013;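 active = inhibition exceeding the mean over every tested compound plus 3 SD, cut at about 30% in these data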;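 note: 0% = plate median of compound wells and 100% = S159A mutant with DMSO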
#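 Material: mouse ABHD4 enzyme, wild type; Benchmarks: S159A mutant high control, sample median low control; Buffer or medium: HEPES pH 7.0, NaCl, Pluronic buffer; Signal: fluorescence polarization; Read-out: percent inhibition of probe binding, normalized to plate controls; Timing: pre-incubation 45 min, probe exposure 60 min, at 25 °C; Dosing: 8.92 µM, single dose.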
# HTRA1 inhibitor: HTRA1 serine protease inhibitors, primary screen, biochemical, fluorescence polarization, HTS; Q92743; recombinant HTRA1, FP-rhodamine activity-based probe; inhibition, % at 5.96 µM; hit rate 0.5% among 340,000; in the data active = inhibition above about 36%;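 note: 0% = enzyme with DMSO and 100% = wells lacking enzyme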
# Target sequence (Q92743 whole entry, looked up): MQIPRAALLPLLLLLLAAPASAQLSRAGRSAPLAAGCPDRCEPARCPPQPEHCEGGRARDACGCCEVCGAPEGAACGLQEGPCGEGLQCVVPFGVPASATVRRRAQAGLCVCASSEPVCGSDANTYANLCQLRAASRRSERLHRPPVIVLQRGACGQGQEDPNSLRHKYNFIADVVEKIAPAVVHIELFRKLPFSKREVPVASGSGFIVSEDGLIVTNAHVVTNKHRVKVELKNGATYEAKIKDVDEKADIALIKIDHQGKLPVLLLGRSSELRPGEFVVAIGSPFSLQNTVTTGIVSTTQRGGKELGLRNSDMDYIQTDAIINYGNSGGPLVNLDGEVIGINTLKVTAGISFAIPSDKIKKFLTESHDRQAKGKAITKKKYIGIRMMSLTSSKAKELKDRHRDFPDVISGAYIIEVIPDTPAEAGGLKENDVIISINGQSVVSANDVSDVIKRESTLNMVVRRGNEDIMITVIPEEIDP
# DAGLB inh conf: DAGLB lipase inhibitors, retest, confirmation, biochemical, fluorescence, HEK293T membranes; inhibition, % at 5.17 µM; shares compounds with DAGLB inh; HEK293T DAGLB membrane lysate, EnzChek fluorogenic substrate; hit rate 73% among 190; AID 504445, 2011;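 active = mean inhibition over triplicate wells above a set limit taken from the primary lipase screen, cut at about 34% in these data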;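 note: 0% = DAGLB with DMSO and 100% = wells lacking DAGLB enzyme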
# HTRA1 conf: HTRA1 protease inhibitors, retest, confirmation, biochemical, fluorescence polarization. shares compounds with HTRA1 inhibitor. AID 540248, 2011. inhibition, % at 5.96 µM. recombinant HTRA1, FP-rhodamine activity-based probe. hit rate 66% among 1,600;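 active = mean inhibition over three repeats above a set limit taken from the earlier primary screen, cut at about 37% in these data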;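 note: 0% = HTRA1 with DMSO and 100% = wells lacking HTRA1; inhibitors block probe binding so polarization drops and inhibition rises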
# * marks the source's active call; other numbers are inactive results; . = no result given. Only some compounds are listed: those with a hit (about 1.5% of all), similar ones and a draw of the others.
SMILES,SIAE inh,DAGLB inh,TCR CD3 inh,ABHD4 inh,HTRA1 inhibitor,DAGLB inh conf,others
CC1(C)CC(=O)C2=C(C1)N=C1c3ccccc3C(=O)C1C2c1ccc(Cl)cc1 (configuration not stated),13,37*,-1,6,52*,35*,HTRA1 conf=51*
CCc1nnc(NS(=O)(=O)c2ccc(Nc3ccc([N+](=O)[O-])c4nonc34)cc2)s1,-13,36*,-6,11,2,32,
COC(=O)C1=C(C)N(C)C(=NCc2ccccc2)NC1c1cccc(Cl)c1 (configuration not stated),-1,.,2,5,.,.,
O=[N+]([O-])c1ccc(N/N=C/c2c[nH]c3ccccc23)cc1,8,30,-17,10,31,.,
CCOC(=O)N1CCN(C(=O)COc2cccc3c2CCN(Cc2ccc(F)cc2)C3=O)CC1,-1,3,-2,4,-11,.,
CC1CC(C)CN(C(=O)c2ccc3c(c2NCCO)C(=O)c2ccccc2C3=O)C1 (configuration not stated),1,44*,-26,27,41*,63*,HTRA1 conf=53*
O=C1C(Cl)=C(N2CCC(C(=O)O)CC2)C(=O)c2ccccc21,.,-2,.,.,7,.,
C/C(=N\NC(=O)Cc1cccs1)c1ccco1,6,.,.,3,.,.,
CCCCCCCCN1C(=O)[C@@H](CC(=O)N2CCN(C(=O)C3CC3)CC2)C[C@@]2(C(=O)OC)C1=C[C@H](C1CCCC1)O[C@@H]2C,1,.,1,4,.,.,
Cc1nn(C)c(C)c1N1C(=O)c2cccc3c(Br)ccc(c23)C1=O,4,4,9,4,-3,.,
CC(=O)c1ccc(N2CCN(c3ccc(C(F)(F)F)cn3)CC2)cc1,9,50*,1,0,-4,70*,
CCN(CC)S(=O)(=O)c1cccc(C(=O)NCCc2ccccc2)c1,3,0,4,-5,1,.,
O=C(O)c1[nH]c2ccccc2c1C(c1cc(Cl)cc([N+](=O)[O-])c1O)c1c(C(=O)O)[nH]c2ccccc12,0,37*,1,68*,35,32,
Nc1cccc2c1C(=O)c1ccc(Cl)cc1C2=O,-3,38*,-27,2,30,40*,
NC(=O)CC(NC(=O)c1ccc(Br)cc1)c1ccc(NCCc2ccc(F)cc2)c([N+](=O)[O-])c1 (configuration not stated),-6,39*,2,-3,-3,76*,
CN(C)c1ccc(N=Nc2nc3ccccc3n2C)cc1,-29,36*,-8,-38,2,59*,
NS(=O)(=O)c1ccc(N=Nc2c(O)ccc3ccccc23)cc1,13,37*,4,4,11,47*,
Cc1ccc(-n2[nH]c(C)c(/C=N/Nc3ccc([N+](=O)[O-])cc3[N+](=O)[O-])c2=O)cc1C,10,39*,-3,21,13,48*,
CCNC(=S)NNC(=O)c1ccccc1Cl,2,-4,7,7,2,.,
Cc1ccc2cc(C3C(C#N)=C(N)Oc4c3ccc3cccnc43)c(=O)[nH]c2c1 (configuration not stated),.,36*,.,.,79*,4,HTRA1 conf=58*
O=C(O)c1ccccc1NS(=O)(=O)c1ccc(NN=Cc2ccc(F)cc2)c([N+](=O)[O-])c1,.,37*,.,.,-19,33,
Nn1c(SCC(=O)Nc2ccccc2-c2ccccc2)nnc1-c1cc(-c2ccc(Cl)cc2)n[nH]1,-10,.,.,-21,.,.,
O=S1(=O)CCC(N(N=Cc2ccco2)c2ccccc2)C1 (configuration not stated),0,.,0,3,.,.,
Nc1c(S(=O)(=O)O)cc(NC(=O)c2ccccc2)c2c1C(=O)c1ccccc1C2=O,.,61*,.,.,55*,72*,HTRA1 conf=72*
Cc1cc(N=Nc2ccccc2C(=O)O)c(C)c(C)c1O,5,35*,-6,13,10,48*,
SMILES,SIAE inh,DAGLB inh,TCR CD3 inh,ABHD4 inh,HTRA1 inhibitor,DAGLB inh conf,others
Cc1ccc(Cn2cccc2/C=N/NC(=S)Nc2ccc(C)cc2)cc1,2,-2,4,7,-9,.,
CC/C(=N\Nc1ccc([N+](=O)[O-])cc1[N+](=O)[O-])c1ccc(O)cc1,1,39*,1,19,19,38*,
COCCN=C1Sc2ccccc2[C@@H]2C[C@H]3[C@H](CON3C)CN12,7,.,8,7,.,.,
CCC(C)[C@H](NC(=O)[C@H](Cc1ccccc1)NC(=O)OC(C)(C)C)C(=O)NCc1ccccc1Br (some centres not stated),0,.,.,-7,.,.,
CC(C)C[C@H]1COc2c(Cl)cccc2S(=O)(=O)N1Cc1ccc(F)cc1F,-6,.,-5,-6,.,.,
CCOC(=O)C1=CCN(S(=O)(=O)c2ccccc2F)C1c1ccc(Br)cc1 (configuration not stated),3,.,4,-13,.,.,
COc1ccc(-c2csc3nc(-c4ccccc4OC)oc(=O)c23)cc1,7,43*,8,2,-84,41*,
CCCc1nnc(NC(=O)C23CC4CC(CC(C4)C2)C3)s1,1,0,-3,0,-1,.,
c1ccc(-[n+]2nc(Nc3cccc4ccccc34)sc2-c2c3ccccc3cc3ccccc23)cc1,.,43*,.,.,18,41*,
CCCC(=O)NC(c1cccs1)c1cc([N+](=O)[O-])c2cccnc2c1O (configuration not stated),8,35*,0,12,36*,20,HTRA1 conf=51*
COC(=O)C1=C(C)N(Cc2cccc(C(F)(F)F)c2)C(=NCc2ccc(OC)cc2)NC1c1cccc(Cl)c1 (configuration not stated),3,.,-6,27,.,.,
C/C(C/C(C)=C1/SC(=S)NC1=O)=C1\SC(=S)NC1=O,-28,47*,7,14,-11,35*,
OC(c1ccccc1)(c1ccccc1)C1CCN(CCCOc2cccnc2)CC1,3,.,5,8,.,.,
CCOC(=O)/C(C#N)=C/C=C1\C=Cc2ccccc2N1CC,2,37*,-10,-9,11,46*,
COc1ccc(/C=N/Nc2ccc(C(F)(F)F)cc2[N+](=O)[O-])cc1O,-9,40*,6,6,9,64*,
